T cruzi repl – T. cruzi replication inhibition. 300,000 compounds, 1.4% hits. T. cruzi beta-gal in NIH3T3, luminescence, 90 h. AID 1885. inhibition, % (concentration not given with the values);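 active = mean inhibition across valid replicates above about 55%, limit read from the data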;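 note: signal also drops with host cell toxicity which is not excluded here; 0% = plate median of DMSO wells and 100% = zero luminescence signal; higher percent means less beta-gal luminescence so fewer parasites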
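Incubation – ≥90 h infection period, 3 h prior cell attachment · System – NIH/3T3 fibroblasts plus reporter T. cruzi · Doses – compound pinned at 50 nL/well, DMSO · Read-out basis – percent inhibition of parasite-derived β-gal signal · Signal – luminescent β-galactosidase signal after 60 min lysis · Also added – 5000 T. cruzi trypomastigotes/well · Medium – Low-serum DMEM with 2% FBS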
HSF1 inh – HSF1 inhibition; NIH3T3-HGL HSE-luciferase, MG132-induced, luminescence 8 h; hits give low values; activity change, negative = inhibition, % at 7.5 µM (by protocol); 300,000 compounds, 0.77% hits;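 active = more than half of replicate wells show activity change below -50%, luminescence cut by over half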;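 note: luciferase reports HSF-1 transcriptional activity via heat shock element; 0% = median of DMSO wells and -100% = zero luminescence signal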
Hsp70 activator – Hsp70 transcriptional activation, primary screen; HeLa Hsp70 promoter luciferase reporter, luminescence; scaled: vehicle 0, proteasome-inhibitor control 100%; 200,000 compounds, 0.04% hits; activation, % at 10 µM;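 active = activation above the mean across all tested compounds plus 3 SD, cutoff set per campaign, cut at about 5.5% in these data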;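 note: 100% = MG132 at 30 µM as the positive control and 0% = DMSO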
HSF-1 act – increases HSF-1 driven luciferase reporter signal | activation, % at 9 µM | 300,000 compounds, 1.7% hits | NIH3T3-HGL HSF-1 luciferase reporter, MG132, 8 h; 100% = twice DMSO control signal;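 active = mean replicate activation of at least 50% with a set share of replicates each reaching 50%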;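 note: 0% = median of the neutral control wells and 100% = twice that signal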
Lmaj promast – inhibitors of Leishmania major promastigote growth | Leishmania major promastigotes, resazurin fluorescence viability | inhibition, % at 10 µM | 200,000 compounds, 9% hits; in the data active = inhibition above about 50%;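 note: promastigotes grown with compound for 44 hours at 28 °C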
Numbers without * were called inactive; ? = inconclusive; . = no result given. Only a selection was taken, and hits are over-represented in it overall.

SMILES	T cruzi repl	HSF1 inh	Hsp70 activator	HSF-1 act	Lmaj promast
CC(C)(C)n1nnnc1C(c1cccs1)N(Cc1ccc(Cl)cc1)CC1CCCO1 (stereo not given)	58*	16	0	-2	25
COc1ccc(-c2cc(=O)[nH][nH]2)cc1	-20	20	0	?	76*
CCC(C)(C)NC(=O)C(c1cccc(OC)c1OC)N(Cc1ccccc1)C(=O)CCC(=O)Nc1cc(C)on1 (stereo not given)	18	1	.	3	.
Cc1cc(C)cc(NC(=S)NCc2cccs2)c1	0	-23	0	-37	14
CCOC(=O)C1CCN(Cc2ccc(C(=O)OC)cc2)CC1	-3	-8	1	-6	95*
O=C(CSc1nnc(Cc2ccccc2)o1)N1CCCc2ccccc21	2	1	0	2	-7
N/C(=N\OC(=O)CSc1ccccc1)c1ccc([N+](=O)[O-])cc1	7	.	0	.	64*
CCOC(=O)c1cnc(-n2nc(C)cc2C)nc1NC1CCCCC1	76*	-1	0	-7	100*
c1ccc(N2CC3CCc4ccccc4C3=N2)cc1 (stereo not given)	12	23	.	57*	.
Cc1cc2ccccn2c1C(=O)c1cc([N+](=O)[O-])cc([N+](=O)[O-])c1	65*	7	0	11	100*
CC1CN(Cc2ccc(Cl)cc2Cl)CC(C)O1 (stereo not given)	-8	-14	0	-12	-6
O=S(=O)(Nc1cccc(-c2cn3cccnc3n2)c1)c1ccc(F)cc1	4	1	0	-4	71*
C/C(CC(=O)Nc1cccc2c1CCCC2)=N\NC(=O)c1ccccc1N	-4	29	0	57*	-1
Cc1ccc(Oc2ccc(NC(=O)Cn3ccsc3=N)cc2)cc1	37	-3	0	3	100*
COCCNc1c([N+](=O)[O-])c(=O)n(-c2ccccc2)c2ccccc12	5	21	0	69*	3
OC(COc1cccc2ccccc12)CN1CCN(c2ccc(Cl)cc2)CC1 (stereo not given)	-1	4	.	-13	.
CCOc1ccc(OCC)c(NS(=O)(=O)c2ccc3c(c2)CCN3C(=O)C2CCC2)c1	36	6	0	-4	99*
O=c1cc(CN2CCN(c3ccccn3)CC2)nc2sccn12	-1	-4	0	2	1
Nc1c(N2CCOCC2)cc(Cl)c2nonc12	-24	3	0	15	0
CCN1CCN(CC(O)COc2ccc(Cl)cc2)CC1 (stereo not given)	-2	-4	0	20	89*
COc1ccc(C2C(CN3CCOCC3)C(=O)N2c2ccccc2)cc1 (stereo not given)	1	-3	0	0	-3
CCN(C(=O)COC(=O)C1CCN(S(=O)(=O)c2ccc3c(c2)OCCO3)CC1)C1CCCCC1	10	1	.	5	.
COc1ccc2c(C)cc(N3CCCCCC3)nc2c1	6	44	0	?	61*
COc1ccc2[nH]c3c(C)c4ccncc4c(C)c3c2c1	58*	51	.	?	.
COc1ccc(N(CC(=O)NC2CC3CCC2C3)S(=O)(=O)c2ccc(C)c([N+](=O)[O-])c2)cc1 (stereo not given)	38	-6	.	14	.
SMILES	T cruzi repl	HSF1 inh	Hsp70 activator	HSF-1 act	Lmaj promast
CCCCNC(=O)CSc1nc2cc(OC)c(OC)cc2c(=O)n1Cc1ccc(OC)cc1	2	-5	0	2	8
COCCCn1cc(C(=O)c2ccccc2OCC(=O)Nc2cccc(F)c2)cc(C#N)c1=O	11	-2	0	7	6
Cc1ccc(C(c2nnnn2Cc2cccs2)N2CCN(C(=O)c3ccco3)CC2)cc1 (stereo not given)	6	-1	0	5	58*
CCOCc1nnc(NC(=O)C2CC(=O)N(C3CCCC3)C2)s1 (stereo not given)	1	-9	.	-11	.
CCOc1cc(N2CCOCC2)c(OCC)cc1NC(=O)CN1CCC(Cc2ccccc2)CC1	62*	11	0	15	20
Cn1nc(-c2ccccc2)cc1NC(=O)c1cccs1	-6	7	.	26	.
CCOc1ccc(NCc2cccn2-c2nnc(N3CCC(C(=O)NCCCN4CCCCC4)CC3)s2)cc1	0	-57*	.	-68	.
Nc1c2c(nc3ccccc13)N(c1ccccc1)CC2	-3	-53*	.	-61	.
Cc1ccc2nc(Cl)c(/C=N/NC(=O)c3ccccc3O)cc2c1	-15	7	0	26	-11
CN(C)c1ccc(C(=O)/C=C/c2ccco2)cc1	2	18	0	68*	0
O=C(Cc1ccccc1)NCC(=O)OCC(=O)c1ccccc1Cl	-16	-1	0	-14	93*
O=C(NCCc1ccccc1)Nc1ccc2c(c1)OCO2	23	26	0	62*	12
O=C(Nc1ccc(NC(=O)c2ccc(Cl)c(S(=O)(=O)N3CCOCC3)c2)cc1)c1ccccc1	-8	2	.	-1	.
COc1ccc(C(=O)Nc2ccc(/C(C)=N/NC(=O)c3ccccc3O)cc2)cc1OC	-21	17	0	29	-4
O=C(c1cc2cc(Cl)ccc2[nH]1)N1CCN(C(=O)c2ccco2)CC1	-6	-2	.	4	.
COc1cccc(CN(C)C(=O)c2cccc(OCc3ccccc3)c2)c1	11	4	.	2	.
CN(C)CCNC(=O)/C(=C/c1ccc(-c2cccc([N+](=O)[O-])c2)o1)NC(=O)c1ccccc1	8	-3	0	21	46
Cc1ccc(NS(=O)(=O)c2ccc3c(c2)NC(=O)CCS3)cc1C	6	-2	.	-9	.
O=C(Nn1c(-c2ccccc2)nc2ccccc2c1=O)c1cccs1	1	2	0	-2	-3
O=C(CSc1nccc2ccccc12)N1CCN(c2ccccn2)CC1	-19	-1	0	1	1
COc1ccc(/C=N/Nc2nc3ccccc3[nH]2)c(OC)c1OC	-5	110	.	108*	.
Cc1ccc(Cl)cc1NC(=O)Cn1nc(-c2cccs2)ccc1=O	23	-1	.	-24	.
O=C(O)CSc1nnc(COc2ccc(Br)cc2)n1-c1ccccc1	-8	5	.	41	.
Cc1ccc(C)c(N/N=C2\CCCNC2=O)c1	-1	0	0	4	78*
COc1ccc(-n2ncc3c(NCCN4CCOCC4)ncnc32)cc1	-2	-3	0	6	92*
CCN1CCN(c2ccc(NC(=O)COc3ccc([N+](=O)[O-])cc3)cc2)CC1	0	-1	.	27	.
Cc1cccc(C)c1NC(=O)c1cccnc1	-4	-67*	.	-76	.
COc1cc(/C=C(/C#N)c2ccc(C)cc2)ccc1Oc1ccc([N+](=O)[O-])cn1	71*	-4	0	4	2

Screening data: PubChem BioAssay, several laboratories
